In ChEMBL document CHEMBL1126107, “Structure-activity relationships of imidazo[4,5-f]quinoline partial structures and analogs. Discovery of pyrazolo[3,4-f]quinoline derivatives as potent immunostimulants” (1992):
≈ marks a conversion by molar mass, not a printed value.

Columns and labels:
Escherichia coli [1] = experiment: Minimum subcutaneous effective dose required to protect mice from systemic Escherichia coli; format: functional; conditions: sc, read-out: MED
Outline: (§1)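 Female NSA (CF-1) mice, 11–16 g, dosed sc with compound in pyrogen-free saline or water 24 h before ip injection of 0.5 mL E. coli N63 (~4×10^7 CFU/mL, from log-phase L broth culture). Subtherapeutic gentamicin given sc at 0.5, 4 and 24 h postinfection. Ten mice per group. Survival versus infected untreated controls. Minimum effective dose is the sc dose giving significant protection (p < 0.05). The 100%-protection dose is also reported.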

Escherichia coli [2] = experiment: Effective dose at which 100% protection occurs in mice infected with Escherichia coli; format: functional; outline: as §1
Mus musculus [3] = experiment: Effect of interval between drug treatment and challenge on activity in the mouse protection assay 1 days prior to infection at 1.7 mg/Kg; format: functional
Outline: (§2)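 Female NSA (CF-1) mice, 11–16 g, given compound sc in pyrogen-free saline or water (suspensions homogenized) at 6, 3, 1 or 0 days before ip challenge with 0.5 mL E. coli N63 (~4×10^7 CFU/mL). Gentamicin sc at 0.5, 4 and 24 h postinfection. Ten mice per group. Percent protection = (dead in control − dead in treated) ÷ dead in control × 100.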

Escherichia coli [4] = experiment: Compound was evaluated for efficacy in murine systemic Escherichia coli infection without subtherapeutic gentamycin treatment; format: functional; conditions: read-out: PD50
Outline: (§3)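 Female NSA (CF-1) mice (11–16 g) were given test compound in pyrogen-free saline or water, or as a homogenized saline suspension, 24 h before ip challenge with 0.5 mL E. coli N63 (serotype O18) at about 4×10^7 CFU/mL. No gentamicin was given. Endpoint was survival, with 10 mice per group. PD50 was derived by probit analysis of pooled experiments.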

Escherichia coli [5] = experiment: In vitro antibacterial activity on sensitivity of Escherichia coli N63 to gentamicin at a concentration of 3.13 ug/mL; format: functional
Outline: (§4)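 Checkerboard broth microdilution of E. coli N63, inoculated from overnight BHI agar growth, in Mueller-Hinton broth with serial 2-fold dilutions of aminoquinoline and gentamicin. Overnight at 37 °C. Growth read as turbidity at 600 nm, corrected with uninoculated drug-containing wells for insoluble compound. Gentamicin MIC determined at each fixed aminoquinoline concentration.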

Escherichia coli [6] = experiment: In vitro antibacterial activity on sensitivity of Escherichia coli N63 to gentamicin at a concentration of 0 ug/mL; format: functional; outline: as §4
Escherichia coli [7] = experiment: In vitro antibacterial activity on sensitivity of Escherichia coli N63 to gentamicin at a concentration of 6.25 ug/mL
Escherichia coli [8] = experiment: In vitro antibacterial activity on sensitivity of Escherichia coli N63 to gentamicin at a concentration of 25 ug/mL; format: functional; outline: as §4
Escherichia coli [9] = experiment: In vitro antibacterial activity on sensitivity of Escherichia coli N63 to gentamicin at a concentration of 12.5 ug/mL; format: functional; outline: as §4
Escherichia coli [10] = experiment: In vitro antibacterial activity on sensitivity of Escherichia coli N63 to gentamicin at a concentration of 100 ug/mL; format: functional; outline: as §4
Escherichia coli [11] = experiment: Compound was evaluated for efficacy in murine systemic Escherichia coli infection with subtherapeutic gentamycin treatment; format: functional; conditions: read-out: PD50
Outline: as §3, with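 “Gentamicin 0.5 mg/kg” for “No gentamicin”, “given sc at 0.5, 4 and 24 h postinfection.” for “given.”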

Escherichia coli [12] = experiment: In vitro antibacterial activity on sensitivity of Escherichia coli N63 to gentamicin at a concentration of 50 ug/mL; format: functional; outline: as §4
Mus musculus [13] = experiment: Effect of interval between drug treatment and challenge on activity in the mouse protection assay 6 days prior to infection at 1.7 mg/Kg; format: functional; outline: as §2
Escherichia coli [14] = experiment: In vitro antibacterial activity on sensitivity of Escherichia coli N63 to gentamicin at a concentration of 1.56 ug/mL; format: functional; outline: as §4
Mus musculus [15] = experiment: Effect of interval between drug treatment and challenge on activity in the mouse protection assay 0 days prior to infection at 1.7 mg/Kg; format: functional; outline: as §2
Mus musculus [16] = experiment: Effect of interval between drug treatment and challenge on activity in the mouse protection assay 3 days prior to infection at 1.7 mg/Kg; format: functional; outline: as §2
Mus musculus [17] = experiment: Minimum subcutaneous effective dose required to protect mice from systemic Escherichia coli; ND=No dose response; format: functional, organism-based; outline: as §1

SMILES | minimal effective dose (Escherichia coli [1]) | ED100 (Escherichia coli [2]) | other results
O=C(Nc1ccc(OCC2CCCCC2)cc1)c1cccc2[nH]cnc12 | > 50 mg/kg | – | –
Cc1cc(Nc2ccc(OCc3ccccc3)cc2)c2c(ccc3c[nH]nc32)n1 | 2 mg/kg | 6 mg/kg | –
Cc1cc(Nc2ccc(OCC3CCCCC3)cc2)c2c(ccc3[nH]cnc32)n1 | 1 mg/kg | 5 mg/kg | Protection (Mus musculus [3]): 60%; ED50 (Escherichia coli [4]): 1.5 mg/kg; MIC (Escherichia coli [5]): 0.25 µg/mL (≈ 0.647 µM); MIC (Escherichia coli [6]): 0.5 µg/mL (≈ 1.29 µM); MIC (Escherichia coli [7]): 0.25 µg/mL (≈ 0.647 µM); MIC (Escherichia coli [8]): 0.125 µg/mL (≈ 0.323 µM); MIC (Escherichia coli [9]): 0.125 µg/mL (≈ 0.323 µM); MIC (Escherichia coli [10]): 0.063 µg/mL (≈ 0.163 µM); ED50 (Escherichia coli [11]): 0.5 mg/kg; MIC (Escherichia coli [12]): 0.063 µg/mL (≈ 0.163 µM); Protection (Mus musculus [13]): 0%; MIC (Escherichia coli [14]): 0.25 µg/mL (≈ 0.647 µM); Protection (Mus musculus [15]): 0%; Protection (Mus musculus [16]): 40%
COc1cccc(Nc2cc(C)nc(C)c2/C(C)=N/O)c1 | > 100 mg/kg | – | –
Cc1cc(Nc2ccc(OCc3ccccc3)cc2)c2ccccc2n1 | > 50 mg/kg | – | –
CCCCOc1ccc(Nc2cc(C)nc3ccccc23)cc1 | > 50 mg/kg | – | –
COc1cccc(Nc2cc(C)nc3ccc4[nH]cnc4c23)c1 | 6 mg/kg | 50 mg/kg | –
Cc1cc(NC2CCCCC2)c2c(ccc3[nH]cnc32)n1 | 6 mg/kg | 6 mg/kg | –
Cc1cc(Nc2ccc(OCc3ccccc3)cc2)c2c(ccc3[nH]ncc32)n1 | – | – | MED (Mus musculus [17]): No dose response
COc1cccc(NC(=O)c2cccc3[nH]cnc23)c1 | > 50 mg/kg | – | –
COc1cccc(Nc2cc(C)nc(C)c2C(C)O)c1 (stereo not drawn) | > 100 mg/kg | – | –
CCCCc1ccc(Nc2cc(C)nc3ccccc23)cc1 | > 50 mg/kg | – | –
COc1cccc(Nc2cc(C)nc3ccc4[nH]ncc4c23)c1 | > 50 mg/kg | – | –
COc1cccc(Nc2cc(C)nc(C)c2C(C)=O)c1 | > 100 mg/kg | – | –
COc1cccc(Sc2cc(C)nc3ccc4[nH]cnc4c23)c1 | > 50 mg/kg | – | –
COc1cccc(Nc2cc(C)nc3ccc4c[nH]nc4c23)c1 | 6 mg/kg | 17 mg/kg | Protection (Mus musculus [3]; in the assay text read “25 mg/Kg” for “1.7 mg/Kg”): 100%; ED50 (Escherichia coli [4]): 9.8 mg/kg; MIC (Escherichia coli [5]): 0.25 µg/mL (≈ 0.821 µM); MIC (Escherichia coli [6]): 0.25 µg/mL (≈ 0.821 µM); MIC (Escherichia coli [7]): 0.25 µg/mL (≈ 0.821 µM); MIC (Escherichia coli [8]): 0.25 µg/mL (≈ 0.821 µM); MIC (Escherichia coli [9]): 0.25 µg/mL (≈ 0.821 µM); ED50 (Escherichia coli [11]): 4.2 mg/kg; MIC (Escherichia coli [12]): 0.25 µg/mL (≈ 0.821 µM); Protection (Mus musculus [13]): 88%; MIC (Escherichia coli [14]): 0.25 µg/mL (≈ 0.821 µM); Protection (Mus musculus [15]): 0%; Protection (Mus musculus [16]): 100%
COc1cccc(N(C)c2cc(C)nc3ccc4[nH]cnc4c23)c1 | > 50 mg/kg | – | –
COc1cccc(Nc2cc(C)nc3ccccc23)c1 | > 50 mg/kg | – | –
CCCCOc1ccc(Nc2cc(C)nc3ccc4[nH]cnc4c23)cc1 | 5 mg/kg | 15 mg/kg | –
CCCCc1ccc(Nc2cc(C)nc3ccc4[nH]cnc4c23)cc1 | 5 mg/kg | 15 mg/kg | –
O=C(NC1CCCCC1)c1cccc2[nH]cnc12 | > 50 mg/kg | – | –
Cc1cc(Nc2ccc(C#N)cc2)c2c(ccc3[nH]cnc32)n1 | 2 mg/kg | 2 mg/kg | –
N#Cc1ccc(NC(=O)c2cccc3[nH]cnc23)cc1 | > 50 mg/kg | – | –
